Test results reported in PMC6219460 (SLAS discovery : advancing life sciences R & D, 2017).
Like-named read-outs stand apart in the source and are kept apart here.

Tests used:
human CB2 receptor [1] = target: T1, human CB2 receptor (Homo sapiens, UniProt P34972); format: binding; details: for selectivity for CB2 versus CB1 (in words): from radioligand binding at CB2 and CB1
human CB1 receptor = human CB1 receptor (Homo sapiens, UniProt P21554); format: binding; details: for inhibition of [3H]CP 55,940 binding to CB1 receptors (in words): concentrations up to 10 μM
Sequence of human CB1 receptor (P21554 whole entry): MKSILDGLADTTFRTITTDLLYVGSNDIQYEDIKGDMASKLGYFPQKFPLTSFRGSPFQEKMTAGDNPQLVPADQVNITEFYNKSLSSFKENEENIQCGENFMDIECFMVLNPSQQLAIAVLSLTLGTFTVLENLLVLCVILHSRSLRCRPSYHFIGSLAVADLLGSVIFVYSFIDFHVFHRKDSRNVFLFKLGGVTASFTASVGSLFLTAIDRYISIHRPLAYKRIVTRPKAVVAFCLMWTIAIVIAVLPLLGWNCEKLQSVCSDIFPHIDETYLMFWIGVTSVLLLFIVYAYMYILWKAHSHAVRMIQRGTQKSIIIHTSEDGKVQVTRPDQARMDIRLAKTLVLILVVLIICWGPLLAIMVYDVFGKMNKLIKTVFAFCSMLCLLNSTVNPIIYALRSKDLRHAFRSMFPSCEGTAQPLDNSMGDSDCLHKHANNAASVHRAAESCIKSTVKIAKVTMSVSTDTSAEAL

human CB2 receptor [2] = target: T1, human CB2 receptor; experiment: [35S]GTPγS binding assay, HEK293 membranes expressing CB2; format: biochemical; details: 10 μM GDP
In short: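 HEK293 membranes expressing recombinant human CB2 (8 µg/well) were incubated with 0.1 nM [35S]GTPγS, 10 µM GDP, 0.1% (w/v) BSA and test compound (typically 1 nM–10 µM) in 50 mM Tris-HCl pH 7.4, 3 mM MgCl2, 0.2 mM EGTA, 100 mM NaCl. Nonspecific binding was set with 10 µM unlabeled GTPγS. Reactions were stopped by filtration. Duplicates, three experiments.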

[3] = Ki (μM) CB2, [3H]CP 55,940 tracer at 1.5 nM
[4] = log (EC50, Molar) GTPγS binding CB2, 0.1 nM [35S]GTPγS
[5] = read-out: log (Ki, Molar) CB1 (converted), [3H]CP 55,940 tracer at 1.5 nM
[6] = EC50 GTPγS binding, 0.1 nM [35S]GTPγS

T1 sequence (P34972 whole entry): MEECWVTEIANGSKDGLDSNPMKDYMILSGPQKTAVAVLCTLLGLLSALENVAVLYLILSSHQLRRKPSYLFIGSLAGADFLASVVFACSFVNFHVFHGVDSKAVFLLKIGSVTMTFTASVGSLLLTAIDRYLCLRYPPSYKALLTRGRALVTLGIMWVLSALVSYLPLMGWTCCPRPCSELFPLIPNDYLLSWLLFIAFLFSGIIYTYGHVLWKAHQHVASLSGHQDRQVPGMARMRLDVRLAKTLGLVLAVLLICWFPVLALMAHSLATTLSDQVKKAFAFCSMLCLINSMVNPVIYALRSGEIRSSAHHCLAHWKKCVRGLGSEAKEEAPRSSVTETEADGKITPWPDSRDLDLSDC

Ki (human CB2 receptor [1]; [3])	selectivity for CB2 versus CB1 (in words) (human CB2 receptor [1])	Ki (human CB1 receptor)	EC50 (human CB2 receptor [2]; [4])	inhibition of [3H]CP 55,940 binding to CB1 receptors (in words) (human CB1 receptor)	Ki (human CB1 receptor; [5])	EC50 (human CB2 receptor [2]; [6])	Ki (human CB2 receptor [1]; log (Ki, Molar) CB2, [3H]CP 55,940 tracer at 1.5 nM)	SMILES
0.8 µM	only weakly selective	1600 nM	39.8 nM	–	–	–	–	CCc1c(C)sc(NC(=O)C(Sc2ccccc2)c2ccccc2)c1C(=O)OC (stereo not drawn) [Compound 3, methyl 4-ethyl-5-methyl-2-(2-phenyl-2 (phenylthio)acetamido)thiophene-3-carboxylate]
1.1 µM	only weakly selective	1800 nM	501 nM	–	–	–	–	c1ccc(Nc2nc3ccccc3nc2Nc2ccccc2)cc1 [Compound 2, N2,N3-diphenylquinoxaline-2,3-diamine]
2.3 µM	selectively bind CB2 receptors	> 10000 nM	–	no measurable inhibition	> 10000 nM	500 nM	–	CC(C)c1cc(C2CCCN2C(=O)c2cc(-c3ccc4c(c3)OCO4)on2)no1 (stereo not drawn) [Compound 1, (5-(benzo[d][1,3]dioxol-5-yl)isoxazol-3-yl)(2-(5-isopropylisoxazol-3-yl)pyrrolidin-1-yl)methanone]
0.2 µM	selectively bind CB2 receptors	> 10000 nM	–	no detectable inhibition	> 10000 nM	80 nM	0.251 µM	CC1CCN(C(NC(=O)c2ccc(C(C)(C)C)cc2)C(Cl)(Cl)Cl)CC1 (stereo not drawn) [Compound 4, 4-(tert-butyl)-N-(2,2,2-trichloro-1-(4-methylpiperidin-1 yl)ethyl)benzamide]
